Assay results from ChEMBL document CHEMBL5058577, “EUbOPEN Chemogenomics Library 2 (Multiplex)” (2022).

Tested on: HEK-293T
Test: Multiplex assay against HEK293T
Assay type: toxicity, cell-based
Conditions: human
How it was run: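 On a CQ1 microscope at 37°C and 5% CO2, live cells were imaged after compound addition. They had been stained at seeding with Hoechst33342, BioTracker Green Microtubule Cytoskeleton Dye, MitoTracker Red and Annexin V Alexa Fluor 680. CellPathfinder machine-learning gating assigned cells to Hoechst high-intensity objects or normal cells, normal cells to healthy, pyknosed or fragmented nuclei, and pyknosed cells to mitotic or apoptotic. Tubulin, mitochondrial-mass and membrane-permeability phenotypes are per cents of healthy-nucleus cells.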

[1] = 12 h, 1 µM, compound concentration 1 uM, replicate 1
[2] = 12 h, 1 µM, compound concentration 1 uM, replicate 2
[3] = 12 h, 10 µM, compound concentration 10 uM, replicate 1
[4] = 12 h, 10 µM, compound concentration 10 uM, replicate 2
[5] = 24 h, 1 µM, compound concentration 1 uM, replicate 1
[6] = 24 h, 1 µM, compound concentration 1 uM, replicate 2
[7] = 24 h, 10 µM, compound concentration 10 uM, replicate 1
[8] = 24 h, 10 µM, compound concentration 10 uM, replicate 2
[9] = 48 h, 1 µM, compound concentration 1 uM, replicate 1
[10] = 48 h, 1 µM, compound concentration 1 uM, replicate 2
[11] = 48 h, 10 µM, compound concentration 10 uM, replicate 1
[12] = 48 h, 10 µM, compound concentration 10 uM, replicate 2

S=C(NCCCc1c[nH]cn1)NCCCN(Cc1ccc(Cl)c(Cl)c1)c1ccc(Br)cn1
Population Apoptotic (%) [1]: 39%
Population Fragmented Nuclei (%) [1]: 8%
Population Healthy Nuclei (%) [1]: 78%
Population Hoechst High Intensity Objects (%) [1]: 17%
Population Membrane Permeable-Phenotype (%) [1]: 0%
Population Mitochondria Different-Phenotype (%) [1]: 50%
Population Mitotic Cells (%) [1]: 60%
Population Normal (%) [1]: 82%
Population Pyknosed Nuclei (%) [1]: 13%
Population Tubulin-Different-Phenotype (%) [1]: 36%
Total Cell Count [1]: 378
Population Apoptotic (%) [2]: 53%
Population Fragmented Nuclei (%) [2]: 5%
Population Healthy Nuclei (%) [2]: 79%
Population Hoechst High Intensity Objects (%) [2]: 6%
Population Mitochondria Different-Phenotype (%) [2]: 58%
Population Mitotic Cells (%) [2]: 46%
Population Normal (%) [2]: 93%
Population Pyknosed Nuclei (%) [2]: 14%
Population Tubulin-Different-Phenotype (%) [2]: 35%
Total Cell Count [2]: 294
Population Apoptotic (%) [3]: 90%
Population Fragmented Nuclei (%) [3]: 4%
Population Healthy Nuclei (%) [3]: 57%
Population Hoechst High Intensity Objects (%) [3]: 33%
Population Membrane Permeable-Phenotype (%) [3]: 0%
Population Mitochondria Different-Phenotype (%) [3]: 77%
Population Mitotic Cells (%) [3]: 9%
Population Normal (%) [3]: 66%
Population Pyknosed Nuclei (%) [3]: 38%
Population Tubulin-Different-Phenotype (%) [3]: 78%
Total Cell Count [3]: 242
Population Apoptotic (%) [4]: 77%
Population Fragmented Nuclei (%) [4]: 8%
Population Healthy Nuclei (%) [4]: 71%
Population Hoechst High Intensity Objects (%) [4]: 19%
Population Mitochondria Different-Phenotype (%) [4]: 84%
Population Mitotic Cells (%) [4]: 22%
Population Normal (%) [4]: 80%
Population Pyknosed Nuclei (%) [4]: 19%
Total Cell Count [4]: 229
Population Apoptotic (%) [5]: 39%
Population Fragmented Nuclei (%) [5]: 10%
Population Healthy Nuclei (%) [5]: 73%
Population Hoechst High Intensity Objects (%) [5]: 22%
Population Membrane Permeable-Phenotype (%) [5]: 0%
Population Mitochondria Different-Phenotype (%) [5]: 45%
Population Mitotic Cells (%) [5]: 60%
Population Normal (%) [5]: 77%
Population Pyknosed Nuclei (%) [5]: 16%
Population Tubulin-Different-Phenotype (%) [5]: 32%
Total Cell Count [5]: 326
Population Apoptotic (%) [6]: 41%
Population Fragmented Nuclei (%) [6]: 9%
Population Healthy Nuclei (%) [6]: 81%
Population Hoechst High Intensity Objects (%) [6]: 13%
Population Mitochondria Different-Phenotype (%) [6]: 48%
Population Mitotic Cells (%) [6]: 58%
Population Normal (%) [6]: 86%
Population Pyknosed Nuclei (%) [6]: 9%
Total Cell Count [6]: 301
Population Apoptotic (%) [7]: 85%
Population Fragmented Nuclei (%) [7]: 11%
Population Healthy Nuclei (%) [7]: 49%
Population Hoechst High Intensity Objects (%) [7]: 48%
Population Membrane Permeable-Phenotype (%) [7]: 1%
Population Mitochondria Different-Phenotype (%) [7]: 75%
Population Mitotic Cells (%) [7]: 14%
Population Normal (%) [7]: 51%
Population Pyknosed Nuclei (%) [7]: 39%
Population Tubulin-Different-Phenotype (%) [7]: 78%
Total Cell Count [7]: 237
Population Apoptotic (%) [8]: 82%
Population Fragmented Nuclei (%) [8]: 16%
Population Healthy Nuclei (%) [8]: 59%
Population Hoechst High Intensity Objects (%) [8]: 39%
Population Membrane Permeable-Phenotype (%) [8]: 0%
Population Mitochondria Different-Phenotype (%) [8]: 82%
Population Mitotic Cells (%) [8]: 17%
Population Normal (%) [8]: 61%
Population Pyknosed Nuclei (%) [8]: 23%
Total Cell Count [8]: 200
Population Apoptotic (%) [9]: 47%
Population Fragmented Nuclei (%) [9]: 14%
Population Healthy Nuclei (%) [9]: 65%
Population Hoechst High Intensity Objects (%) [9]: 36%
Population Membrane Permeable-Phenotype (%) [9]: 3%
Population Mitochondria Different-Phenotype (%) [9]: 38%
Population Mitotic Cells (%) [9]: 52%
Population Normal (%) [9]: 63%
Population Pyknosed Nuclei (%) [9]: 19%
Population Tubulin-Different-Phenotype (%) [9]: 29%
Total Cell Count [9]: 307
Population Apoptotic (%) [10]: 36%
Population Fragmented Nuclei (%) [10]: 17%
Population Healthy Nuclei (%) [10]: 73%
Population Hoechst High Intensity Objects (%) [10]: 27%
Population Membrane Permeable-Phenotype (%) [10]: 0%
Population Mitochondria Different-Phenotype (%) [10]: 32%
Population Mitotic Cells (%) [10]: 63%
Population Normal (%) [10]: 72%
Population Pyknosed Nuclei (%) [10]: 9%
Population Tubulin-Different-Phenotype (%) [10]: 19%
Total Cell Count [10]: 277
Population Apoptotic (%) [11]: 84%
Population Fragmented Nuclei (%) [11]: 23%
Population Healthy Nuclei (%) [11]: 23%
Population Hoechst High Intensity Objects (%) [11]: 75%
Population Membrane Permeable-Phenotype (%) [11]: 0%
Population Mitochondria Different-Phenotype (%) [11]: 86%
Population Mitotic Cells (%) [11]: 15%
Population Normal (%) [11]: 24%
Population Pyknosed Nuclei (%) [11]: 52%
Population Tubulin-Different-Phenotype (%) [11]: 53%
Total Cell Count [11]: 256
Population Apoptotic (%) [12]: 75%
Population Fragmented Nuclei (%) [12]: 21%
Population Hoechst High Intensity Objects (%) [12]: 67%
Population Mitochondria Different-Phenotype (%) [12]: 80%
Population Mitotic Cells (%) [12]: 25%
Population Normal (%) [12]: 32%
Population Pyknosed Nuclei (%) [12]: 55%
Population Tubulin-Different-Phenotype (%) [12]: 40%
Total Cell Count [12]: 203

N[C@](CC1c2ccccc2Oc2ccccc21)(C(=O)O)[C@H]1C[C@@H]1C(=O)O
Population Apoptotic (%) [1]: 38%
Population Fragmented Nuclei (%) [1]: 6%
Population Healthy Nuclei (%) [1]: 83%
Population Hoechst High Intensity Objects (%) [1]: 7%
Population Membrane Permeable-Phenotype (%) [1]: 0%
Population Mitochondria Different-Phenotype (%) [1]: 43%
Population Mitotic Cells (%) [1]: 61%
Population Normal (%) [1]: 92%
Population Pyknosed Nuclei (%) [1]: 10%
Population Tubulin-Different-Phenotype (%) [1]: 27%
Total Cell Count [1]: 447
Population Apoptotic (%) [2]: 54%
Population Fragmented Nuclei (%) [2]: 7%
Population Healthy Nuclei (%) [2]: 79%
Population Hoechst High Intensity Objects (%) [2]: 5%
Population Mitochondria Different-Phenotype (%) [2]: 58%
Population Mitotic Cells (%) [2]: 45%
Population Normal (%) [2]: 94%
Population Pyknosed Nuclei (%) [2]: 12%
Population Tubulin-Different-Phenotype (%) [2]: 25%
Total Cell Count [2]: 270
Population Apoptotic (%) [3]: 32%
Population Fragmented Nuclei (%) [3]: 9%
Population Healthy Nuclei (%) [3]: 78%
Population Hoechst High Intensity Objects (%) [3]: 8%
Population Membrane Permeable-Phenotype (%) [3]: 0%
Population Mitochondria Different-Phenotype (%) [3]: 40%
Population Mitotic Cells (%) [3]: 67%
Population Normal (%) [3]: 91%
Population Pyknosed Nuclei (%) [3]: 12%
Population Tubulin-Different-Phenotype (%) [3]: 23%
Total Cell Count [3]: 381
Population Fragmented Nuclei (%) [4]: 4%
Population Healthy Nuclei (%) [4]: 81%
Population Hoechst High Intensity Objects (%) [4]: 7%
Population Mitochondria Different-Phenotype (%) [4]: 66%
Population Normal (%) [4]: 92%
Population Pyknosed Nuclei (%) [4]: 13%
Population Tubulin-Different-Phenotype (%) [4]: 31%
Total Cell Count [4]: 382
Population Apoptotic (%) [5]: 21%
Population Fragmented Nuclei (%) [5]: 8%
Population Healthy Nuclei (%) [5]: 81%
Population Hoechst High Intensity Objects (%) [5]: 3%
Population Membrane Permeable-Phenotype (%) [5]: 1%
Population Mitochondria Different-Phenotype (%) [5]: 24%
Population Mitotic Cells (%) [5]: 78%
Population Normal (%) [5]: 96%
Population Pyknosed Nuclei (%) [5]: 10%
Population Tubulin-Different-Phenotype (%) [5]: 15%
Total Cell Count [5]: 629
Population Apoptotic (%) [6]: 38%
Population Fragmented Nuclei (%) [6]: 9%
Population Healthy Nuclei (%) [6]: 84%
Population Hoechst High Intensity Objects (%) [6]: 5%
Population Membrane Permeable-Phenotype (%) [6]: 0%
Population Mitochondria Different-Phenotype (%) [6]: 30%
Population Mitotic Cells (%) [6]: 61%
Population Normal (%) [6]: 94%
Population Pyknosed Nuclei (%) [6]: 6%
Population Tubulin-Different-Phenotype (%) [6]: 16%
Total Cell Count [6]: 368
Population Apoptotic (%) [7]: 29%
Population Fragmented Nuclei (%) [7]: 10%
Population Healthy Nuclei (%) [7]: 79%
Population Hoechst High Intensity Objects (%) [7]: 5%
Population Membrane Permeable-Phenotype (%) [7]: 0%
Population Mitochondria Different-Phenotype (%) [7]: 30%
Population Mitotic Cells (%) [7]: 70%
Population Normal (%) [7]: 94%
Population Pyknosed Nuclei (%) [7]: 10%
Population Tubulin-Different-Phenotype (%) [7]: 17%
Total Cell Count [7]: 510
Population Apoptotic (%) [8]: 40%
Population Fragmented Nuclei (%) [8]: 6%
Population Healthy Nuclei (%) [8]: 82%
Population Mitochondria Different-Phenotype (%) [8]: 41%
Population Mitotic Cells (%) [8]: 59%
Population Pyknosed Nuclei (%) [8]: 11%
Population Tubulin-Different-Phenotype (%) [8]: 16%
Total Cell Count [8]: 471
Population Apoptotic (%) [9]: 12%
Population Fragmented Nuclei (%) [9]: 11%
Population Healthy Nuclei (%) [9]: 80%
Population Hoechst High Intensity Objects (%) [9]: 2%
Population Membrane Permeable-Phenotype (%) [9]: 2%
Population Mitochondria Different-Phenotype (%) [9]: 15%
Population Mitotic Cells (%) [9]: 87%
Population Normal (%) [9]: 97%
Population Pyknosed Nuclei (%) [9]: 7%
Population Tubulin-Different-Phenotype (%) [9]: 13%
Total Cell Count [9]: 1040
Population Apoptotic (%) [10]: 17%
Population Fragmented Nuclei (%) [10]: 12%
Population Healthy Nuclei (%) [10]: 81%
Population Hoechst High Intensity Objects (%) [10]: 1%
Population Membrane Permeable-Phenotype (%) [10]: 0%
Population Mitochondria Different-Phenotype (%) [10]: 17%
Population Mitotic Cells (%) [10]: 82%
Population Normal (%) [10]: 98%
Population Pyknosed Nuclei (%) [10]: 6%
Population Tubulin-Different-Phenotype (%) [10]: 10%
Total Cell Count [10]: 654
Population Apoptotic (%) [11]: 28%
Population Fragmented Nuclei (%) [11]: 13%
Population Healthy Nuclei (%) [11]: 78%
Population Hoechst High Intensity Objects (%) [11]: 2%
Population Membrane Permeable-Phenotype (%) [11]: 0%
Population Mitochondria Different-Phenotype (%) [11]: 17%
Population Mitotic Cells (%) [11]: 71%
Population Normal (%) [11]: 97%
Population Pyknosed Nuclei (%) [11]: 8%
Population Tubulin-Different-Phenotype (%) [11]: 8%
Total Cell Count [11]: 789
Population Apoptotic (%) [12]: 42%
Population Healthy Nuclei (%) [12]: 80%
Population Hoechst High Intensity Objects (%) [12]: 4%
Population Mitochondria Different-Phenotype (%) [12]: 25%
Population Mitotic Cells (%) [12]: 57%
Population Normal (%) [12]: 95%
Population Pyknosed Nuclei (%) [12]: 6%
Population Tubulin-Different-Phenotype (%) [12]: 12%
Total Cell Count [12]: 687
